Assay results as given in article PMC7526717 (Journal of Clinical Oncology, 2020).
Values joined by “and” are separate entries in the source; they are usually repeats but may differ in a detail not shown here. Equal values may be shown once. “Also recorded” adds a separate entry of the source. Read-outs that look alike come from different tables or passages of the source.

Experiments:
[1] = Phase I study safety: TEAEs, DLTs, MTD; type: in vivo, human; settings: for MTD: maximum dose evaluated 200 mg twice a day
Method in brief: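 Oral test compound was given at 20-200 mg twice a day or 100-250 mg once daily in 28-day cycles, using pharmacologically guided 3 + 3 escalation. A level was safe with zero DLTs in three or one in six patients. AEs were recorded from consent to 30 days after last dose and investigator-graded by CTCAE v4.03. Safety population: all patients dosed.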

[2] = test system: advanced gastrointestinal stromal tumor (GIST); assay: Phase I study efficacy, investigator assessed, RECIST version 1.1; type: in vivo, human; settings: 150 mg once daily
Method in brief: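 Patients with advanced GIST after ≥1 prior systemic therapy received oral test compound 150 mg once daily in 28-day cycles, in dose-escalation or expansion. Imaging at screening, after cycles 2, 4 and 6, then every three cycles and at final visit. Responses were investigator-assessed per RECIST 1.1 and confirmed about 28 days later. Intent-to-treat population, grouped by line of therapy.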

[3] = Plasma pharmacokinetics in patients; type: in vivo, human
advanced GIST = settings: cited from earlier work
PDGFRB = settings: cited from earlier work
TIE2 = settings: cited from earlier work
VEGFR2 = settings: cited from earlier work
BRAF = settings: cited from earlier work
GIST [4] = settings: cited from earlier work
metastatic GIST = settings: first-line; cited from earlier work
GIST [5] = settings: cited from earlier work; remark: listed apart in the source
[6] = 150 mg once daily, cycle 1 day 15

Compound: CCn1c(=O)c(-c2cc(NC(=O)Nc3ccccc3)c(F)cc2Br)cc2cnc(NC)cc21 [Ripretinib, 1-[4-bromo-5-[1-ethyl-7-(methylamino)-2-oxo-1,2-dihydro-1,6-naphthyridin-3-yl]-2-fluorophenyl]-3-phenylurea]
- DLT ([1]; 100 mg twice a day (n = 12)): asymptomatic grade 3 lipase elevation
- DLT ([1]; 150 mg once daily (n = 12)): asymptomatic grade 4 creatine phosphokinase increase
- DLT ([1]; 200 mg twice a day (n = 7)): asymptomatic grade 3 lipase elevation
- Alopecia, Total Grades 1–4 ([1]; GIST, 150 mg once daily): 88 [62.0%] No. (%) and 88 (62.0%) No. (%)
- Constipation, Total Grades 1–4 ([1]; GIST, 150 mg once daily): 56 [39.4%] No. (%)
- Decreased appetite, Total Grades 1–4 ([1]; GIST, 150 mg once daily): 48 [33.8%] No. (%)
- Diarrhea, Total Grades 1–4 ([1]; GIST, 150 mg once daily): 47 [33.1%] No. (%)
- Fatigue, Total Grades 1–4 ([1]; GIST, 150 mg once daily): 78 [54.9%] No. (%)
- Lipase increased, Grade 3/4 ([1]; GIST, 150 mg once daily): 25 (17.6%) No. (%)
- Myalgia, Total Grades 1–4 ([1]; GIST, 150 mg once daily): 69 [48.6%] No. (%)
- Nausea, Total Grades 1–4 ([1]; GIST, 150 mg once daily): 65 [45.8%] No. (%)
- PPES, Total Grades 1–4 ([1]; GIST, 150 mg once daily): 62 [43.7%] No. (%)
- TEAEs leading to a dose reduction ([1]; GIST, 150 mg once daily): 26 (18.3%) patients (%)
- TEAEs leading to treatment interruption ([1]; GIST, 150 mg once daily): 77 (54.2%) patients (%)
- Treatment-emergent SAE: abdominal pain ([1]; GIST, 150 mg once daily): 14 [9.9%] n [%]
- Treatment-emergent SAE: cancer surgery ([1]; GIST, 150 mg once daily): 7 [4.9%] n [%]
- Treatment-emergent SAE: death ([1]; GIST, 150 mg once daily): 11 [7.7%] n [%]
- Treatment-emergent SAE: sepsis ([1]; GIST, 150 mg once daily): 6 [4.2%] n [%]
- patients who discontinued study treatment because of PPES ([1]; GIST, 150 mg once daily): no patients
- Any TEAE ([1]; GIST, 150 mg once daily, total): 142 (100%) No. (%)
- Any TEAE, grade 3 and 4 ([1]; all patients): 173 (67.1%) No. (%)
- Any TEAE, grade All ([1]; all patients): 257 (99.6%) No. (%)
- TEAEs leading to a dose reduction ([1]; all patients): 38 (14.7%) patients (%)
- TEAEs leading to treatment interruption ([1]; all patients): 127 (49.2%) patients (%)
- Treatment-emergent SAE: abdominal pain ([1]; all patients): 17 [6.6%] n [%]
- Treatment-emergent SAE: cancer surgery ([1]; all patients): 10 [3.9%] n [%]
- Treatment-emergent SAE: death ([1]; all patients): 16 [6.2%] n [%]
- Treatment-emergent SAE: dyspnea ([1]; all patients): 8 [3.1%] n [%]
- discontinued study treatment secondary to a drug-related TEAE ([1]; all patients): 16 (6.2%) patients (%)
- treatment-emergent serious adverse event (SAE) ([1]; all patients): 137 (53.1%) patients (%)
- DLTs reported ([1]; dose-escalation phase): Three
- patients at each dose level who experienced a DLT ([1]; dose-escalation phase): < 33%
- RP2D ([1]; in vivo): 150 mg once daily
- MTD [1]: no maximum tolerated dose was reached
- MTD ([1]; listed as ripretinib): not reached; also recorded: No MTD was reached
- Duration of response, median (95% CI) ([2]; fourth line or greater): 17.5 months
- ORR (95% CI) ([2]; fourth line or greater): 7.2%
- PFS, median (95% CI) ([2]; fourth line or greater): 5.5 months
- probability of PFS at 12 months ([2]; fourth line or greater): 21.2%
- Duration of response, median (95% CI) ([2]; second line): 18.4 months
- ORR (95% CI) ([2]; second line): 19.4%
- PFS, median (95% CI) ([2]; second line): 10.7 months
- probability of PFS at 12 months ([2]; second line): 33.5%
- ORR (95% CI) ([2]; third line): 14.3%
- PFS, median (95% CI) ([2]; third line): 8.3 months
- probability of PFS at 12 months ([2]; third line): 29.2%
- Duration of response, median (95% CI) ([2]; total): 18.4 months
- ORR (95% CI) ([2]; total): 11.3%
- Cmax higher compared with cycle 1 day 1 [3, 6]: 61%
- accumulation on the basis of AUC0-12h ([3]; 150 mg once daily, cycle 1 day 15 vs day 1): 66%
- Tmax ([3]; human, plasma, oral, time to Tmax, single doses, fasting, cycle 1 day 1): 2 to 10 h
- CV% for Cmax and AUC0-24h ([3]; single doses with PK data for at least 10 patients): 35%-60%
- mPFS (advanced GIST): 6.3 month
- inhibition in vitro (PDGFRB): inhibits
- inhibition in vitro (TIE2): inhibits
- inhibition in vitro (VEGFR2): inhibits
- inhibition in vitro (BRAF): inhibits

Compound: CNC(=O)c1cc(Oc2ccc(NC(=O)Nc3ccc(Cl)c(C(F)(F)F)c3)c(F)c2)ccn1 [regorafenib]
- syndromes such as PPES, grade 3 (GIST [4]): 19.7%
- mPFS (GIST [4]; third-line): ~4.8 months

Compound: Cc1ccc(NC(=O)c2ccc(CN3CCN(C)CC3)cc2)cc1Nc1nccc(-c2cccnc2)n1 [imatinib]
- mPFS (metastatic GIST): 1.7-2 years

Compound: CCN(CC)CCNC(=O)c1c(C)[nH]c(/C=C2\C(=O)Nc3ccc(F)cc32)c1C [sunitinib]
- syndromes such as PPES, grade 3 (GIST [5]): 4%
- mPFS (GIST [5]; second-line): approximately 5.6 months

Compound: CCn1c(=O)c(-c2cc(NC(=O)Nc3ccccc3)c(F)cc2Br)cc2cnc(N)cc21 [DP-5439]
- accumulation [3, 6]: 4.6- to 5.3 fold
- exposure (AUC) relative to parent ripretinib ([3]; 15 days of dosing at 150 mg once daily): approximately 129%
- exposure (AUC) relative to parent ripretinib ([3]; single 150-mg doses): approximately 49%
